{"data": "Measured values collected from several papers", "RPS6KA6 C-terminal kinase domain": "Ribosomal protein S6 kinase alpha-6, C-terminal kinase domain (RPS6KA6, Homo sapiens, UniProt Q9UK32)", "RPS6KA6": "Ribosomal protein S6 kinase alpha-6 (RPS6KA6, Homo sapiens, UniProt Q9UK32)", "RPS6KA6 N-terminal kinase domain": "Ribosomal protein S6 kinase alpha-6, N-terminal kinase domain (RPS6KA6, Homo sapiens, UniProt Q9UK32)", "note": "Protocols differ between the studies behind these lines."}
{"Compound": "CCC(=N\\O)/C(C)=C/c1ccc(F)cc1", "target": "RPS6KA6 C-terminal kinase domain", "assay": "cell-free assay, competition with immobilised ligand", "setting": "1 µM", "measurement": "remaining binding", "value": "94%"}
{"Compound": "CNC(=O)c1cc(Oc2ccc(NC(=O)Nc3ccc(Cl)c(C(F)(F)F)c3)cc2)ccn1", "target": "RPS6KA6", "assay": "enzyme activity, inhibitor", "setting": "0.3 µM", "measurement": "inhibition", "value": "-29%"}
{"Compound": "CN1CCC2(CC1)NC(=O)c1c(c3ccc(Cl)c(Cl)c3n1C)C2C#N (racemic)", "target": "RPS6KA6", "assay": "thermal stability, DSF", "setting": "10 µM", "measurement": "ΔTm", "value": "0 °C"}
{"Compound": "CC(C)(O)[C@H]1CC[C@H](Nc2ccc3ncc(-c4cccc(C(F)(F)F)c4)n3n2)CC1", "target": "RPS6KA6", "assay": "enzyme activity, inhibitor", "setting": "1 µM", "measurement": "remaining activity", "value": "91.7%"}
{"Compound": "Cn1c2c(c3ccc(Cl)c(Cl)c31)C(C#N)C1(CCCCC1)NC2=O (racemic)", "target": "RPS6KA6", "assay": "thermal stability, DSF", "setting": "10 µM", "measurement": "ΔTm", "value": "0 °C"}
{"Compound": "CO[C@H]1CC[C@H](CNc2ccc(S(=O)(=O)NC(=O)c3ccc(N4CCN(CC5=C(c6ccc(Cl)cc6)CC(C)(C)CC5)CC4)cc3Oc3cnc4[nH]ccc4c3)cc2[N+](=O)[O-])CC1", "target": "RPS6KA6 C-terminal kinase domain", "assay": "cell-free assay, competition with immobilised ligand", "setting": "1 µM", "measurement": "remaining binding", "value": "81%"}
{"Compound": "COc1cc(Cl)c(C(=O)N[C@@H](CN[C@H]2CC[C@@H](N)CC2)Cc2ccc(C#N)cc2)cc1-c1ccc(CN[C@H](C)c2ccc(C)cc2)o1", "target": "RPS6KA6", "assay": "enzyme activity, inhibitor", "setting": "1 µM", "measurement": "remaining activity", "value": "97%"}
{"Compound": "COc1ccc2c(c1)O[C@H](c1ccc(OC)c(OC)c1)C[C@@H]2NC(=O)C1(c2ccc3c(c2)OC(F)(F)O3)CC1", "target": "RPS6KA6 C-terminal kinase domain", "assay": "cell-free assay, competition with immobilised ligand", "setting": "1 µM", "measurement": "remaining binding", "value": "91%"}
{"Compound": "Cc1ccc(NC(=O)c2ccc(C)c(C(F)(F)F)c2)cc1C#Cc1nn(C2CCC(O)CC2)c2ncnc(N)c12 (stereo not shown)", "target": "RPS6KA6", "assay": "cell-free assay", "setting": "10 µM", "measurement": "remaining signal", "value": "44%"}
{"Compound": "Cc1sc(C(=O)NC2COC2)cc1-n1cc(NC(=O)Nc2c(F)cccc2Cl)cn1", "target": "RPS6KA6", "assay": "enzyme activity, inhibitor", "setting": "10 µM", "measurement": "remaining activity", "value": "116%"}
{"Compound": "O=C1NC(=O)c2cc(Nc3ccc(F)cc3)c(Nc3ccc(F)cc3)cc21", "target": "RPS6KA6", "assay": "cell-free assay", "setting": "0.5 µM", "measurement": "remaining signal", "value": "97.4%"}
{"Compound": "N[C@@H]1CCN(c2nccc(-c3cnn4ncccc34)n2)C1", "target": "RPS6KA6 C-terminal kinase domain", "assay": "binding, competition with immobilised ligand", "setting": "1 µM", "measurement": "remaining binding", "value": "100%"}
{"Compound": "O=C(O)[C@H]1[C@H](Cn2nnc3ccccc3c2=O)CC[C@@H]1C(=O)c1ccc(OCCC2CCOCC2)cc1", "target": "RPS6KA6 N-terminal kinase domain", "assay": "cell-free assay, competition with immobilised ligand", "setting": "1 µM", "measurement": "remaining binding", "value": "86%"}
{"Compound": "C[C@@H]1CCN(c2nccc(-c3cnn4ncccc34)n2)C1", "target": "RPS6KA6 N-terminal kinase domain", "assay": "binding, competition with immobilised ligand", "setting": "1 µM", "measurement": "remaining binding", "value": "71%"}
{"Compound": "CC/C(=N\\NC(=O)NCc1cccc(O)c1)c1ccc(O)c(C)c1O", "target": "RPS6KA6", "assay": "enzyme activity, inhibitor", "setting": "0.1 µM", "measurement": "inhibition", "value": "66.4%"}
{"Compound": "COc1ccc(COc2ccc(Cc3cnc(N)nc3N)cc2OC)cc1", "target": "RPS6KA6", "assay": "cell-free assay", "setting": "0.5 µM", "measurement": "remaining signal", "value": "101%"}
{"Compound": "COc1cc2ncnc(Nc3ccc(Oc4ccccc4)c(C)c3C)c2cc1OC", "target": "RPS6KA6", "assay": "enzyme activity, inhibitor", "setting": "1 µM", "measurement": "inhibition", "value": "19%"}
{"Compound": "Cn1c2c(c3ccc(Cl)c(Cl)c31)C(C#N)C(C)(C)NC2=O (stereo not shown)", "target": "RPS6KA6", "assay": "thermal stability, DSF", "setting": "10 µM", "measurement": "ΔTm", "value": "2.6 °C"}
{"Compound": "CCN(CC)CCNC(=O)c1c(C)[nH]c(/C=C2\\C(=O)Nc3ccc(F)cc32)c1C", "target": "RPS6KA6", "assay": "cell-free assay", "setting": "0.5 µM", "measurement": "remaining signal", "value": "17.5%"}
{"Compound": "Cc1ccc(C(=O)NCc2ccsc2)cc1C#Cc1cn(C(C)C)c2ncnc(N)c12", "target": "RPS6KA6", "assay": "enzyme activity, inhibitor", "setting": "1 µM", "measurement": "activity vs control", "value": "71%"}
{"Compound": "Oc1ccc(-c2nc(-c3ccncc3)c(-c3ccc(F)cc3)[nH]2)cc1", "target": "RPS6KA6", "assay": "cell-free assay", "setting": "0.5 µM", "measurement": "remaining signal", "value": "110%"}
{"Compound": "CCN1CCC2(CC1)NC(=O)c1c(c3ccc(Cl)c(Cl)c3n1C)C2C#N (racemic)", "target": "RPS6KA6", "assay": "thermal stability, DSF", "setting": "10 µM", "measurement": "ΔTm", "value": "0 °C"}
{"Compound": "O=C(NS(=O)(=O)c1ccc(NCC2CCOCC2)c([N+](=O)[O-])c1)c1ccc(N2CCN(Cc3ccc(C(F)(F)F)cc3-c3ccc(Cl)cc3)CC2)cc1Oc1cnc2[nH]ccc2c1", "target": "RPS6KA6 N-terminal kinase domain", "assay": "cell-free assay, competition with immobilised ligand", "setting": "1 µM", "measurement": "remaining binding", "value": "100%"}
{"Compound": "O=C(Nc1cnn(-c2csc(C(=O)NC3COC3)c2)c1)Nc1ccccc1Cl", "target": "RPS6KA6", "assay": "enzyme activity, inhibitor", "setting": "5 µM", "measurement": "remaining activity", "value": "107%"}
{"Compound": "Cc1ccc(C(=O)Nc2ccc(CN3CCN(C)CC3)c(C(F)(F)F)c2)cc1C#Cc1cnc2cccnn12", "target": "RPS6KA6", "assay": "enzyme activity, inhibitor", "setting": "23.5 nM", "measurement": "remaining activity", "value": "93%"}
{"Compound": "CN(CCCC(F)(F)F)c1nccc(-c2cnn3ncccc23)n1", "target": "RPS6KA6 C-terminal kinase domain", "assay": "binding, competition with immobilised ligand", "setting": "1 µM", "measurement": "remaining binding", "value": "100%"}
{"Compound": "Cn1nc(C(=O)NCc2ccc(C(=O)O)cc2)cc1-c1ccc2[nH]ccc2c1", "target": "RPS6KA6 C-terminal kinase domain", "assay": "cell-free assay, competition with immobilised ligand", "setting": "0.1 µM", "measurement": "remaining binding", "value": "85%"}
{"Compound": "Nc1ncnc2occ(-c3ccc(NC(=O)Nc4cc(C(F)(F)F)ccc4F)cc3)c12", "target": "RPS6KA6 N-terminal kinase domain", "assay": "cell-free assay, inhibitor", "setting": "20 µM", "measurement": "remaining signal", "value": "5.5%"}
{"Compound": "Nc1nc(Nc2ccc(S(N)(=O)=O)cc2)nn1C(=O)c1c(F)cccc1F", "target": "RPS6KA6", "assay": "cell-free assay", "setting": "0.5 µM", "measurement": "remaining signal", "value": "24.7%"}
{"Compound": "CC(C)(C)c1nc(-c2cccc(NS(=O)(=O)c3c(F)cccc3F)c2F)c(-c2ccnc(N)n2)s1", "target": "RPS6KA6", "assay": "enzyme activity, inhibitor, radiometric", "setting": "1 µM", "measurement": "remaining activity", "value": "98%"}
{"Compound": "O=C(N1CCS(=O)(=O)CC1)N1C[C@H](c2ccc(OC(F)(F)F)cc2)C[C@H](c2nc(C3CC3)no2)C1", "target": "RPS6KA6 C-terminal kinase domain", "assay": "cell-free assay, competition with immobilised ligand", "setting": "1 µM", "measurement": "remaining binding", "value": "100%"}
{"Compound": "C[C@@H]1CCN(C(=O)CC#N)C[C@@H]1N(C)c1ncnc2[nH]ccc12", "target": "RPS6KA6", "assay": "cell-free assay, inhibitor", "setting": "0.5 µM", "measurement": "remaining signal", "value": "98.1%"}
{"Compound": "c1cnn2ncc(-c3ccnc(N4CCC45COC5)n3)c2c1", "target": "RPS6KA6 N-terminal kinase domain", "assay": "binding, competition with immobilised ligand", "setting": "1 µM", "measurement": "remaining binding", "value": "58%"}
{"Compound": "CS(=O)(=O)N1CCCC(NC(=O)[C@H](CCC2CCCCC2)NC(=O)c2ccc(CNC(=O)c3cnc4ccccn34)cc2)C1 (stereo partly shown)", "target": "RPS6KA6 N-terminal kinase domain", "assay": "cell-free assay, competition with immobilised ligand", "setting": "0.1 µM", "measurement": "remaining binding", "value": "97%"}
